Measurements as given in PubChem BioAssay.
Active and inactive are the calls of the source.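 The calls were made as follows, unless noted: active = a full or partial loss of lipid-probe fluorescence in the fish gall bladder, intestine or both, judged by eye; inactive = no fluorescence loss, or compound toxic to the fish.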

Key:
[1] = inhibitors of TNFa-induced NFkB p65 translocation, primary screen, imaging, HUVEC, MLSMR starter and 10KST1 sets (AID 438;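 active = inhibition above 20% together with a positive visual image hit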;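 also: compound added about 3h40 before a 20 min TNFalpha stimulation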;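 as to inhibition: signal is the nuclear over cytoplasmic p65 intensity ratio per well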); details: HUVEC TNFa-induced p65 nuclear translocation; cell count: measured here: nuclei count (cytotoxicity indicator), at 2.08 µM; inhibition: at 2 µM, stronger effect = higher value, 0% TNFa-plus-vehicle, 100% no-TNFa wells
[2] = endothelial E-selectin expression blockers – imaging, HUVEC, immunofluorescence, MLSMR starter and 10KST1 sets, primary screen (AID 487;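 active = visually confirmed hit in the image check and inhibition above 20%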;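 as to inhibition: signal is fraction of cell area covered by stained E-selectin grains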;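 as to nuclei count: 100% = median nuclei count of all wells on the same plate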); details: HUVEC TNFalpha-induced E-selectin immunofluorescence imaging, at 2 µM; inhibition: stronger effect = higher value; nuclei count: measured here: cell number, toxicity
[3] = Primary imaging screen for DUSP6 inhibitors that restore phospho-Erk in transfected HeLa cells, chemical complementation (AID 609;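 active = compounds giving at least 50% inhibition in the cell-based MKP-3 phosphatase rescue imaging test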;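 as to inhibition: phospho-Erk level distribution per well compared with pooled transfected vehicle control wells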); details: HeLa MKP-3 transfected, phospho-Erk imaging KS statistic, at 10 µM, cells stimulated with TPA for 15 min
[4] = biological target: Dual specificity protein phosphatase 6 (Homo sapiens) (UniProt Q16828); assay: as above; details: HeLa MKP-3 transfected, phospho-Erk imaging KS statistic; at 10 µM; stronger effect = higher value; cells stimulated with TPA for 15 min
[5] = biological target: Voltage-gated potassium channel subunit beta-2 (Rattus norvegicus) (UniProt P62483); assay: inhibitors of rat Kvbeta2 reductase activity – biochemical, NADPH fluorescence, primary screen (AID 622;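 active = fluorescence slope higher than the sample average by over 3 SD, cut at about -0.22 in these data, passing the limit was not always enough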;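 also: slope of raw intensity against log time taken from 70 to 1610 s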); details: recombinant KvBeta, 4-cyanobenzaldehyde reduction, at 10 µM, stronger effect = higher value
[6] = biological target: Voltage-gated potassium channel subunit beta-2 (Rattus norvegicus) (UniProt P62483); assay: enhancers of rat Kvbeta2 NADPH turnover – biochemical, NADPH fluorescence, primary screen (AID 623;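 active = NADPH fluorescence slope more negative than the mean of all samples by about 3 SD, 99.7% confidence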;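 also: fluorescence intensity change per second fitted from 20 to 320 s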); details: Recombinant KvBeta, NADPH fluorescence decrease slope, 10 min; at 10 µM; stronger effect = lower value
[7] = biological target: Alpha-2C adrenergic receptor (Homo sapiens) (UniProt P18825); assay: compounds altering alpha2C-coupled GIRK flux – cell-based, HEK293 alpha2C/GIRK1/2, thallium flux, primary screen (AID 624;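 active = fluorescence slope after compound addition differing from the mean of all screened samples at 99.7% confidence, in either direction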;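 also: slope of fluorescence ratio to pre-addition baseline per second over 15 to 24 s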); details: thallium flux BTC fluorescence, at 10 µM, actives lie on both sides
[8] = inhibitors of larval lipid processing in zebrafish, primary screen, whole organism, PED6 fluorescence, gall bladder and intestine (AID 686); details: Zebrafish larvae PED6 lipid processing, fluorescence scoring; screened at 20 µM (by protocol);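 also: larvae 5 to 7 days old with five fish per well; signal comes from phospholipase A2 cleavage of quenched PED6 carried via bile; overnight exposure to compound and PED6 before scoring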
Outline: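 Test system – live zebrafish larvae aged 5-7 days, whole organism · Buffer or medium – E3 fish medium · Reagent – quenched phospholipase substrate PED6, 100 nM final, ingested by larvae · Doses – 20 µM single dose · Incubation – overnight compound and PED6 incubation · Technique – visual fluorescence microscopy scoring of gall bladder, gut · Read-out basis – visual per-well fluorescence inhibition score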

[9] = loss of swimming-algae plug formation – whole organism, Chlamydomonas reinhardtii, WT vs cilia-less mutant, absorbance, 96-well, primary screen (AID 463189;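 active = inhibition at or above 50% relative to wild type and mutant plate controls; inactive = inhibition below 50%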;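 also: 0% = wild type cc124 cells in DMSO and 100% = ciliumless bld1 mutant cells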); details: Chlamydomonas reinhardtii gravitaxis, OD600 absorbance, 2 days; at 10 µM; stronger effect = higher value
[10] = measured here: cell density z-score
[11] = measured here: nuclear c-Myc green intensity z-score
[12] = measured here: nuclear pErk red intensity z-score, stronger effect = higher value

Voltage-gated potassium channel subunit beta-2 (Rattus norvegicus), sequence (P62483 whole entry, looked up): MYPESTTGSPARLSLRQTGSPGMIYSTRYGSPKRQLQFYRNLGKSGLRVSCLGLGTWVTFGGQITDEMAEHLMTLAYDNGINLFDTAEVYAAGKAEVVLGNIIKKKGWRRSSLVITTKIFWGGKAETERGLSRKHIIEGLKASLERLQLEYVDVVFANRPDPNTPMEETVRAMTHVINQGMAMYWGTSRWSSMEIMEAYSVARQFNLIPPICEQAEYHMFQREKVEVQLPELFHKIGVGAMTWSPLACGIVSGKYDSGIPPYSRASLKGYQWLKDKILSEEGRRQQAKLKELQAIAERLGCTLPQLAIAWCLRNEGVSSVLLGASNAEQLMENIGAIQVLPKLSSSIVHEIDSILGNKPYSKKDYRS
Alpha-2C adrenergic receptor (Homo sapiens), sequence (P18825 whole entry, looked up): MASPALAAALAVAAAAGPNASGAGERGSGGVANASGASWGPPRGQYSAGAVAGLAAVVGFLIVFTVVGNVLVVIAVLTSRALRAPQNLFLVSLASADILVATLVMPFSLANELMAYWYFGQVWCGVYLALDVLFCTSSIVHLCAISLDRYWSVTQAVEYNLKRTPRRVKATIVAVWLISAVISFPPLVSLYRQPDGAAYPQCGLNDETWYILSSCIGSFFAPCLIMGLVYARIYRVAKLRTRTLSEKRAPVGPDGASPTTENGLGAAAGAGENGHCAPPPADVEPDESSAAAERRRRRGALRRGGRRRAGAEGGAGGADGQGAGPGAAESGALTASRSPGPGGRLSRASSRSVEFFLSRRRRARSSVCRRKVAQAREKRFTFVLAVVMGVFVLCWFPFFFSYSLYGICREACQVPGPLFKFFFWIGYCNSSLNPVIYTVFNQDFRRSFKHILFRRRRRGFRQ
Dual specificity protein phosphatase 6 (Homo sapiens), sequence (Q16828 whole entry, looked up): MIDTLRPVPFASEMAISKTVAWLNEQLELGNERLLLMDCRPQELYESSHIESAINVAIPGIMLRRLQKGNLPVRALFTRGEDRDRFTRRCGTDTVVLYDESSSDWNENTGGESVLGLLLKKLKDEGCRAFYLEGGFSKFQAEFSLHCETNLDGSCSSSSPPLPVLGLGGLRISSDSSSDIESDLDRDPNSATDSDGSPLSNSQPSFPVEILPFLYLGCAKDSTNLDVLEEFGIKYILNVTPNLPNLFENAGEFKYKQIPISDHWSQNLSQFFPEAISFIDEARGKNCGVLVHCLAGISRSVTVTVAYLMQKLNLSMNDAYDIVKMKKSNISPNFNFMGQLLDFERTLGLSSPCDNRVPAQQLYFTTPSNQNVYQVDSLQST

Compound | cell count [1] | inhibition [1] | inhibition [2] | nuclei count [2] | z-score [3, 10] | z-score [3, 11] | z-score [3, 12] | inhibition [4] | fluorescence slope [5] | NADPH fluorescence slope [6] | slope [7] | outcome [8] | inhibition [9]
COc1ccc(CCCNC(=O)CC#N)cc1OC | 652 | -3.9% (inactive) | -14.5% (inactive) | 185% | -0.133 | 0.521 | -0.241 | 17% (inactive) | -0.512 (inactive) | -4.5e-05 (inactive) | 0.00537 (inactive) | inactive | 10.9% (inactive)
CSc1nc(NC(C)=O)nc(C)c1Cl | 555 | 1.9% (inactive) | 33.2% (inactive) | 97.7% | -0.722 | 0.648 | -0.574 | 1.48% (inactive) | -0.343 (inactive) | -7.4e-06 (inactive) | 0.00457 (inactive) | inactive | 37.7% (inactive)
O=C(O)C1CSCN1S(=O)(=O)c1cccc2nsnc12 (stereo unspecified) | 539 | -8.4% (inactive) | -34% (inactive) | 120% | -0.369 | 1.2 | -0.893 | -11.5% (inactive) | -0.496 (inactive) | -5.5e-05 (inactive) | 0.00516 (inactive) | inactive | -1.08% (inactive)
COC(=O)c1ccc(CSc2ncnc3c2sc2nc(N4CCOCC4)c4c(c23)CCCC4)o1 | 565 | -11.6% (inactive) | 7.4% (inactive) | 164% | 0.509 | -1.97 | -0.0919 | 1.48% (inactive) | -0.237 (inactive) | -1e-05 (inactive) | 0.00899 (inactive) | inactive | -7.35% (inactive)
CC1(C)CN(O)CCN1O | 325 | -5.3% (inactive) | -130% (inactive) | 104% | -0.173 | -0.721 | -0.0914 | -10.1% (inactive) | -0.452 (inactive) | -1.8e-06 (inactive) | 0.00611 (inactive) | inactive | 12% (inactive)
CN(C)C/C(Cl)=C(\Cl)c1ccccc1 | 584 | -0.1% (inactive) | -20.3% (inactive) | 159% | -1.42 | -0.391 | 0.439 | 4.25% (inactive) | -0.53 (inactive) | -6.5e-05 (inactive) | 0.00503 (inactive) | inactive | 10.7% (inactive)
CCCc1[nH]n(-c2nc3ccccc3s2)c(=O)c1C=NCCN1CCOCC1 | 538 | 1.3% (inactive) | -110% (inactive) | 123% | -0.895 | 0.406 | -1.01 | 7.93% (inactive) | -0.474 (inactive) | -4e-05 (inactive) | 0.00553 (inactive) | inactive | 19.8% (inactive)
Clc1cccc(-c2nn3c(COc4ccccc4)nnc3s2)c1 | 559 | -2.3% (inactive) | -53% (inactive) | 139% | 0.34 | 0.334 | -0.356 | -9.66% (inactive) | -0.412 (inactive) | -0.000153 (inactive) | 0.00768 (inactive) | inactive | -2.6% (inactive)
Cc1ccc(SCc2c(C#N)c3ccccc3n2C)cc1 | 288 | -2.4% (inactive) | -79.2% (inactive) | 129% | -1.74 | 2.02 | 0.448 | 12.3% (inactive) | -0.445 (inactive) | -0.000146 (inactive) | 0.00992 (active) | inactive | 16.9% (inactive)
CCN1CCCC1Cn1cnc2c([nH]c3ccc(C)cc32)c1=O (stereo unspecified) | 319 | -6.8% (inactive) | 13.2% (inactive) | 160% | -0.0977 | 0.977 | 0.149 | 9.42% (inactive) | -0.357 (inactive) | -0.000123 (inactive) | 0.00693 (inactive) | inactive | 128% (active)
COc1ccc2[nH]c3c(N4CCN(Cc5ccc6c(c5)OCO6)CC4)ncnc3c2c1 | 428 | -0.7% (inactive) | -50.8% (inactive) | 137% | 0.867 | -0.34 | 0.0587 | 0.671% (inactive) | -0.302 (inactive) | 2.3e-06 (inactive) | 0.00419 (inactive) | inactive | 141% (active)
CCCc1cc(-c2nc(N)ncc2-c2ccc3c(c2)OCCCO3)c(O)cc1OC | 570 | -16.3% (inactive) | -136% (inactive) | 122% | 0.844 | -1.91 | -0.934 | 11.9% (inactive) | -0.519 (inactive) | -5.4e-05 (inactive) | 0.00422 (inactive) | inactive | 91.5% (active)
CCOCCSc1nc2c(c(=O)[nH]c(=O)n2C)n1CCCc1ccccc1 | 487 | -2.4% (inactive) | -80.2% (inactive) | 133% | 0.294 | -0.866 | -0.255 | -3.5% (inactive) | -0.515 (inactive) | -6.3e-05 (inactive) | 0.00557 (inactive) | inactive | -2.75% (inactive)
O=C1c2ccccc2C(=O)N1CCN1CCc2ccccc21 | 404 | -3.1% (inactive) | -131% (inactive) | 166% | 0.756 | -0.637 | -0.565 | 13.2% (inactive) | -0.394 (inactive) | -5.6e-05 (inactive) | 0.00539 (inactive) | inactive | -3.59% (inactive)
Fc1ccc2[nH]c3c(N4CCN(C5CCCCC5)CC4)ncnc3c2c1 | 501 | -4.2% (inactive) | -68.6% (inactive) | 153% | -1.35 | 0.234 | 1.42 | -6.48% (inactive) | -0.152 (inactive) | -1.9e-06 (inactive) | 0.00383 (inactive) | inactive | 128% (active)
O=C(c1ccccc1F)N1CCC(N2CCCCCC2)CC1 | 332 | -3.1% (inactive) | -138% (inactive) | 95.6% | 0.261 | -1.02 | -0.289 | 15.1% (inactive) | -0.493 (inactive) | -1.4e-05 (inactive) | 0.00789 (inactive) | inactive | 50.6% (active)
CC(=O)c1cc(CN2CCCCC2)cc(OC(C)C)c1 | 667 | -6.7% (inactive) | -53.2% (inactive) | 172% | 0.66 | -1.57 | 1.24 | -3.98% (inactive) | -0.505 (inactive) | -5.3e-05 (inactive) | 0.00431 (inactive) | inactive | 10.4% (inactive)
N/C(=N\c1nc2ccccc2o1)NC(=O)c1ccccc1NC(=O)c1ccccc1 | 614 | 5.2% (inactive) | -20.4% (inactive) | 160% | 1.3 | -0.342 | -0.375 | 2.46% (inactive) | -0.361 (inactive) | -2e-05 (inactive) | 0.0114 (inactive) | inactive | 9.27% (inactive)
COC(=O)c1ccc(C2C(C(=O)c3cc4ccccc4o3)=C(O)C(=O)N2CCCN(C)C)cc1 (stereo unspecified) | 423 | -8.1% (inactive) | -11.6% (inactive) | 167% | 0.389 | 1.47 | 0.581 | -6.48% (inactive) | -0.405 (inactive) | -7.3e-05 (inactive) | 0.00626 (inactive) | inactive | -1.14% (inactive)
CN1C(=O)CC(N2CCN(c3ccc(Cl)c(Cl)c3)CC2)C1=O (stereo unspecified) | 379 | -3.9% (inactive) | -80.8% (inactive) | 94.7% | -1.07 | 0.418 | -1.7 | 5.65% (inactive) | -0.541 (inactive) | -7.5e-05 (inactive) | 0.00484 (inactive) | inactive | 0.241% (inactive)
COCCNc1nc2c(c(=O)n(Cc3ccc(OC)cc3)c(=O)n2C)n1C | 357 | -17.8% (inactive) | -26.3% (inactive) | 128% | 0.697 | 0.778 | -0.00517 | 4.37% (inactive) | -0.32 (inactive) | 7.3e-06 (inactive) | 0.00535 (inactive) | inactive | 15.2% (inactive)
COc1ccc(C2=Nn3c(nnc3-c3ccccn3)SC2)cc1 | 635 | -4.7% (inactive) | -43.3% (inactive) | 169% | 0.562 | 0.488 | -0.686 | -4.27% (inactive) | -0.427 (inactive) | -0.00018 (inactive) | 0.0069 (inactive) | inactive | 2.53% (inactive)
COc1cc(NC2=CC(=O)CC(C)(C)C2)cc(OC)c1OC | 584 | -15% (inactive) | -72.4% (inactive) | 141% | -0.351 | -0.143 | 0.715 | -1.98% (inactive) | -0.488 (inactive) | -3.8e-05 (inactive) | 0.00597 (inactive) | inactive | -4.05% (inactive)
CCOC(=O)C1CCCN(c2nc3ccccc3nc2C(C#N)C(=O)OC(C)C)C1 (stereo unspecified) | 547 | -8.3% (inactive) | 14.3% (inactive) | 143% | -1.02 | 0.486 | -0.3 | -7.86% (inactive) | -0.504 (inactive) | -3.6e-05 (inactive) | 0.00207 (inactive) | inactive | 25.2% (inactive)
CC1CN(C2CCN(S(=O)(=O)c3ccccc3)CC2)CC(C)O1 (stereo unspecified) | 451 | -10.8% (inactive) | -248% (inactive) | 159% | 1.27 | -1.71 | -0.713 | 4.37% (inactive) | -0.322 (inactive) | -2.3e-05 (inactive) | 0.00481 (inactive) | inactive | 6.96% (inactive)
CNc1oc(-c2ccc(Cl)cc2)nc1C#N | 444 | -4.2% (inactive) | -114% (inactive) | 169% | -1.3 | -0.483 | -0.6 | 6.04% (inactive) | -0.263 (inactive) | -4.5e-06 (inactive) | 0.00621 (inactive) | inactive | 7.15% (inactive)
Cc1c(Cl)c(C(F)(F)F)nn1CC(=O)N1CCSCC1 | 511 | -3.6% (inactive) | -110% (inactive) | 152% | -0.563 | -0.304 | 1.29 | -9.7% (inactive) | -0.555 (inactive) | -4.7e-05 (inactive) | 0.00531 (inactive) | inactive | -2.53% (inactive)
